Results: ChEMBL document CHEMBL2062484, “Design of barbiturate-nitrate hybrids that inhibit MMP-9 activity and secretion” (J Med Chem, 2012)
Active and inactive are the calls of the source. The rule behind the calls is not given here.

What was measured:
[1] = Cytotoxicity against human HT1080 cells assessed as cell viability after 24 hrs by MTT assay; type: cell-based; settings: HT-1080 cells
In short: (§1)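 Cells seeded (Caco-2 8 × 10³/well, HT1080 12 × 10⁴/well), grown to 70% confluence, serum-starved 1 h, then exposed to compound at 0.1−200 μM (eight levels) serum-free for 24 h. MTT 0.5 mg/mL for 3 h at 37 °C, formazan dissolved in DMSO, OD 540 nm; viability as % of untreated. CC50 from sigmoidal fits; three experiments, triplicate wells.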

Caco-2 [2] = assay: Inhibition of HGF stimulated human Caco2 cells migration through matrigel membrane at 100 nM by staining based light microscopic analysis; type: functional
In short: (§2)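 Matrigel-coated invasion chamber inserts, 8 μm pore membrane, 0.5 mL of 2 × 10⁵ Caco-2 cells/mL; stimulated with HGF (100 or 500 ng/mL) or PMA (10 μM) with compound (100 nM or 10 μM); 48 h invasion at 37 °C, 5% CO2. Non-invading cells swabbed off, lower-surface cells Diff-Quik stained and counted by light microscopy; normalized to stimulated control; duplicates.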

[3] = molecular target: 72 kDa type IV collagenase (Homo sapiens, UniProt P08253); assay: Inhibition of p-aminophenylmercuric acetate stimulated human recombinant MMP-2 using (7-methoxycoumarin-4-yl)-acetyl-pro-Leu-Gly-Leu-(3-(2,4-dinitrophenyl)-L-2,3-diaminopropionyl)-Ala-Arg-NH2 as substrate after 45 mins by fluorogenic assay
[4] = molecular target: Matrix metalloproteinase-9 (Homo sapiens, UniProt P14780); assay: Inhibition of p-aminophenylmercuric acetate stimulated human recombinant MMP-9 using (7-methoxycoumarin-4-yl)-acetyl-pro-Leu-Gly-Leu-(3-(2,4-dinitrophenyl)-L-2,3-diaminopropionyl)-Ala-Arg-NH2 as substrate after 45 mins by fluorogenic assay
[5] = Cytotoxicity against human Caco2 cells assessed as cell viability after 24 hrs by MTT assay; type: cell-based; settings: Caco-2 cells; in short: as §1
Caco-2 [6] = assay: Inhibition of IL1beta/TNFalpha-stimulated MMP-9 secretion in human Caco2 cells at 10 uM after 24 hrs by densitometric analysis; type: functional, cell-based
In short: (§3)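 Near-confluent (~75%) Caco-2 switched to serum-free medium, pretreated 30 min with compound (10 μM, DMSO <1%), then TNF-α and IL-1β 10 ng/mL for 24 h at 37 °C. Cleared supernatants normalized by Bradford protein, run on 2% gelatin SDS-PAGE, Triton washed, developed 48 h at 37 °C in Tris pH 7.5/CaCl2 buffer, Coomassie stained; lysis bands quantified by densitometry as % of cytokine-only control.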

Caco-2 [7] = assay: Induction of nitrate release in human Caco2 cells at 10 uM after 24 hrs by Griess assay; type: functional, cell-based
In short: (§4)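 Compounds incubated 24 h with Caco-2 monolayers at 200 or 10 μM (n = 3). Supernatant nitrite read by Griess reaction (sulfanilamide 2% plus N-1-naphthylethylenediamine) at 4 °C, 45 min shaking, A540; nitrate measured after VCl3 reduction. Quantified against sodium nitrite/nitrate standards 3−200 μM; NOx = nitrite + nitrate.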

Caco-2 [8] = assay: Inhibition of IL1beta/TNFalpha-stimulated MMP-2 secretion in human Caco2 cells at 10 uM after 24 hrs by densitometric analysis; type: functional, cell-based; in short: as §3
HT-1080 [9] = assay: Inhibition of PMA-stimulated MMP-9 secretion in human HT1080 cells at 100 uM after 24 hrs by gelatin zymography; type: functional; settings: for inhibition at 100 µM: HT-1080, 24 h
In short: (§5)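 HT1080 at ~75% confluence switched to serum-free medium, pretreated 3 h with compound (100 μM; DMSO ≤0.1%), then PMA 10 μM for 24 h at 37 °C. Cleared supernatants loaded at equal protein on 2% gelatin SDS-PAGE, Triton washed, developed 48 h at 37 °C in Tris pH 7.5/CaCl2 buffer, Coomassie stained; gelatinolytic bands quantified by densitometry relative to stimulated control.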

[10] = Cytotoxicity against human Caco2 cells assessed as inhibition of cell viability at 12.5 uM after 24 hrs by MTT assay; type: cell-based; settings: Caco-2 cells, read-out: INH; in short: as §1
Caco-2 [11] = assay: Induction of apoptosis in human Caco2 cells assessed as increase in apoptotic cell population at 10 uM after 24 hrs by Annexin V FITC staining based flow cytometry; settings: caco-2, 24 h
In short: (§6)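 Cells at 80% confluence in T25 flasks treated 24 h serum-free with compound (10 μM); vehicle-only controls. Cells washed in Hepes pH 7.4/NaCl/CaCl2 binding buffer, double-stained with Annexin V-FITC and propidium iodide 15 min at room temperature in dark, read by flow cytometry within 5 min; expressed as % of control fluorescence.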

Caco-2 [12] = assay: Induction of nitrite release in human Caco2 cells at 200 uM after 24 hrs by Griess assay; type: functional, cell-based; in short: as §4
Caco-2 [13] = assay: Induction of nitrate release in human Caco2 cells at 200 uM after 24 hrs by Griess assay; type: functional, cell-based; in short: as §4
HT-1080 [14] = assay: Induction of apoptosis in human HT1080 cells assessed as increase in apoptotic cell population at 10 uM after 24 hrs by Annexin V FITC staining based flow cytometry; settings: ht-1080, 24 h; in short: as §6
Caco-2 [15] = assay: Induction of apoptosis in human Caco2 cells assessed as increase in necrotic cell population at 10 uM after 24 hrs by Annexin V FITC staining based flow cytometry; settings: caco-2, 24 h; in short: as §6
Caco-2 [16] = assay: Induction of nitrite release in human Caco2 cells at 10 uM after 24 hrs by Griess assay; type: functional, cell-based; in short: as §4
HT-1080 [17] = assay: Inhibition of PMA-stimulated MMP-2 secretion in human HT1080 cells at 100 uM after 24 hrs by gelatin zymography; type: functional, cell-based; in short: as §5
HT-1080 [18] = assay: Induction of apoptosis in human HT1080 cells assessed as increase in necrotic cell population at 10 uM after 24 hrs by Annexin V FITC staining based flow cytometry; settings: ht-1080, 24 h; in short: as §6
Caco-2 [19] = assay: Inhibition of HGF-stimulated human Caco2 cells invasion at 10 uM by light microscopic analysis; type: functional; in short: as §2
Caco-2 [20] = assay: Inhibition of PMA-stimulated human Caco2 cells migration through matrigel membrane at 10 uM after 48 hrs by light microscopic analysis; type: functional; settings: Caco-2, 48 h; in short: as §2
[21] = Cytotoxicity against human Caco2 cells assessed as inhibition of cell viability at 100 uM after 24 hrs by MTT assay; type: cell-based; settings: Caco-2 cells, read-out: INH; in short: as §1
[22] = Cytotoxicity against human HT1080 cells assessed as inhibition of cell viability at 100 uM after 24 hrs by MTT assay; type: cell-based; settings: HT-1080 cells, read-out: INH; in short: as §1
[23] = Cytotoxicity against human Caco2 cells assessed as inhibition of cell viability at 2.5 uM after 24 hrs by MTT assay; type: cell-based; settings: Caco-2 cells, read-out: INH; in short: as §1

72 kDa type IV collagenase, sequence (P08253 whole entry): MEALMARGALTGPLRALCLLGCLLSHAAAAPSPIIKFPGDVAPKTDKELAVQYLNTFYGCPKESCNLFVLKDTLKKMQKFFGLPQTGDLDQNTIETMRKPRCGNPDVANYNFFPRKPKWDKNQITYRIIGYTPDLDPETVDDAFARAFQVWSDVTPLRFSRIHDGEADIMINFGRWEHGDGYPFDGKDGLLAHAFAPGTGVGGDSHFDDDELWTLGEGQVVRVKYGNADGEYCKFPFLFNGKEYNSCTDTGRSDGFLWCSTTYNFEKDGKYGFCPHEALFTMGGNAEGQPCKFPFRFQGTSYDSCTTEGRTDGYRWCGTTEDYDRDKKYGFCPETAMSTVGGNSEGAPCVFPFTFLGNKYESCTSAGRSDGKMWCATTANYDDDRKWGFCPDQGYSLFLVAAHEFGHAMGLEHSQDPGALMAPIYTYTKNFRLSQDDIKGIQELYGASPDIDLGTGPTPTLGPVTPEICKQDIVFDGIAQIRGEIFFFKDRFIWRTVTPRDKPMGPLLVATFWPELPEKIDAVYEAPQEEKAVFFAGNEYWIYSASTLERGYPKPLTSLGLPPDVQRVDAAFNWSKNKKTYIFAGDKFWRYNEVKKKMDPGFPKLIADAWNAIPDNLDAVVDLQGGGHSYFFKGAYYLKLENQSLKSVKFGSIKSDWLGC
Matrix metalloproteinase-9, sequence (P14780 whole entry): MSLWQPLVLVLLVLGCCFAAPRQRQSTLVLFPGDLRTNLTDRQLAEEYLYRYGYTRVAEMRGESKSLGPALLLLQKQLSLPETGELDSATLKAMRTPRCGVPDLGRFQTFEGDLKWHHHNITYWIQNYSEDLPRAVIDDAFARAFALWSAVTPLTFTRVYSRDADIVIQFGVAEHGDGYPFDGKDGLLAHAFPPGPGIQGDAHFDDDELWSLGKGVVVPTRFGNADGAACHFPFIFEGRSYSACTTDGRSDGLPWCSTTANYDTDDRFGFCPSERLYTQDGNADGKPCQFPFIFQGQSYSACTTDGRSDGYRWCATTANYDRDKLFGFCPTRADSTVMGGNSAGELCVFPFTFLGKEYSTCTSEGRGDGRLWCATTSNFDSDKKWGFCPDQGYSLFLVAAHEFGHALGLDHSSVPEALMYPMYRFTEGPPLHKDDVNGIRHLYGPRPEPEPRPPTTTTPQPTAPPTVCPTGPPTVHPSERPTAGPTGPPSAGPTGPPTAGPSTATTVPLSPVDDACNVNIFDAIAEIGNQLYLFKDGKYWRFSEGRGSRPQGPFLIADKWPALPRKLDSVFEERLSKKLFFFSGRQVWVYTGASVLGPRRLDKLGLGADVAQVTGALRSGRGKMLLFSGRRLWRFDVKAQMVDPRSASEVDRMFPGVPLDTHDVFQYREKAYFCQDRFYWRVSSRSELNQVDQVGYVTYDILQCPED

Compound | CC50 at 24 h [1] [nM] | inhibition at 0.1 µM (Caco-2 [2]) [%] | IC50 [3] [nM] | IC50 [4] [nM] | CC50 at 24 h [5] [nM] | inhibition (Caco-2 [6]) | inhibition (Caco-2 [8]) | inhibition at 100 µM (HT-1080 [9]) [%] | Activity (Caco-2 [11]) | Activity (Caco-2 [12]) | Activity (Caco-2 [13]) | Activity (HT-1080 [14]) | Activity (Caco-2 [15]) | inhibition (HT-1080 [17]) | Activity (HT-1080 [18]) | further results
O=C1NC(=O)C(c2ccc(Oc3ccccc3)cc2)(N2CCCC(CO)C2)C(=O)N1 (stereo unspecified) | 46400 | 55.3 | 15 | 6.2 | 33100 |  |  |  |  |  |  |  |  |  |  | 
O=C1NC(=O)C(c2ccc(Oc3ccccc3)cc2)(N2CCC(CO)CC2)C(=O)N1 | 66600 | 39 | 66 | 97 | 47800 |  |  |  |  |  |  |  |  |  |  | 
O=C1NC(=O)C(c2ccc(Oc3ccccc3)cc2)(N2CCCC(CO[N+](=O)[O-])C2)C(=O)N1 (stereo unspecified) | 8100 | 40.7 | 179 | 104 | > 12500 | Active | inactive | > 80 | Non-toxic | Active | Active | Non-toxic | Non-toxic | Active | Non-toxic | Activity (Caco-2 [7]): inactive; cytotoxicity at 24 h, 12.5 µM [10]: 37%; Activity (Caco-2 [16]): inactive
O=C1NC(=O)C(c2ccc(Oc3ccccc3)cc2)(N2CCC(CCO)CC2)C(=O)N1 | 30100 |  | 10 | 12 | 25200 |  |  |  |  |  |  |  |  |  |  | 
O=C1NC(=O)C(c2ccc(Oc3ccccc3)cc2)(N(CCO[N+](=O)[O-])CCO[N+](=O)[O-])C(=O)N1 | 72000 | 51.4 | 328 | 91 | > 100000 | Active | inactive | > 80 | Non-toxic | Active | Active | Non-toxic | Non-toxic | Active | Non-toxic | inhibition at 10 µM (Caco-2 [19]): 51%; inhibition at 10 µM (Caco-2 [20]): 43.3%; cytotoxicity at 24 h, 100 µM [21]: 6%
O=C1NC(=O)C(c2ccc(Oc3ccccc3)cc2)(N2CCN(CCO)CC2)C(=O)N1 | > 100000 | 46.3 |  |  | > 100000 |  |  |  |  |  |  |  |  |  |  | cytotoxicity at 24 h, 100 µM [22]: 33%; cytotoxicity at 24 h, 100 µM [21]: 25%
O=C1NC(=O)C(c2ccc(Oc3ccccc3)cc2)(N(CCO)CCO)C(=O)N1 | 6800 | 51.2 | 3.8 | 26 | 8200 |  |  |  |  |  |  |  |  |  |  | 
O=C1NC(=O)C(c2ccc(Oc3ccccc3)cc2)(N2CCC(CO[N+](=O)[O-])CC2)C(=O)N1 | 11800 | 35.8 | 219 | 212 | > 12500 | Active | inactive | > 80 | Non-toxic | Active | Active | Non-toxic | Non-toxic | Active | Non-toxic | cytotoxicity at 24 h, 2.5 µM [23]: 12%; Activity (Caco-2 [7]): inactive; inhibition at 10 µM (Caco-2 [20]): 64.9%; Activity (Caco-2 [16]): inactive
CN(CCO[N+](=O)[O-])C1(c2ccc(Oc3ccccc3)cc2)C(=O)NC(=O)NC1=O | 48500 | 44.6 | 53 | 47.6 | > 100000 | Active | inactive |  | Non-toxic | Active | Active | Non-toxic | Non-toxic | Active | Non-toxic | inhibition (HT-1080 [9]): Active; inhibition (Caco-2 [19]): inactive; cytotoxicity at 24 h, 100 µM [21]: 28%
O=C1NC(=O)C(c2ccc(Oc3ccccc3)cc2)(N2CCN(CCO[N+](=O)[O-])CC2)C(=O)N1 | 12800 | 34.8 | 149 | 92 | 26000 | Active | inactive | > 80 | Non-toxic | Active | Active | Non-toxic | Non-toxic | Active | Non-toxic | 
CN(CCO)C1(c2ccc(Oc3ccccc3)cc2)C(=O)NC(=O)NC1=O | 78500 | 34.4 | 24 | 145 | 76500 |  |  |  |  |  |  |  |  |  |  | 
